# Data reported in PubChem BioAssay AID1385 (PCMD, 2008).
# The campaign covered roughly 200,000 compounds. About 170 (0.085%) were called active. The full list was thinned out, with actives kept by preference. A number with no mark means an inactive call.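 Rule for the calls: active = inhibition above 40% at the single screening dose; inactive = the rest.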
# Biological target: DNA repair protein RAD51 homolog 1 (Homo sapiens) (UniProt Q06609)
# Experiment: blockers of RAD51-mediated homologous recombination – biochemical, fluorescence, primary screen (AID 1385);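 note: 0% = DMSO control wells and 100% = blanks with heterologous ssDNA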
# Conditions: hRad51 DNA strand exchange, fluorescence dequenching; at 10 µM; stronger effect = higher value
# Summary of the method: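 Material: human Rad51–ssDNA filaments; Probe or stimulus: labelled 47-mer dsDNA for strand exchange; Doses: single 10 µM dose; Incubation: 37 °C 15-min filament assembly, 30-min compound preincubation, 15-min exchange; Technique: FRET fluorescence dequenching, excitation 485 nm, emission 520 nm; Measure: Fluorescence-based percent inhibition, control- and blank-normalised; Benchmarks: plate control and blank wells.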
# Chain of DNA repair protein RAD51 homolog 1 (Homo sapiens) (Q06609 whole entry, looked up): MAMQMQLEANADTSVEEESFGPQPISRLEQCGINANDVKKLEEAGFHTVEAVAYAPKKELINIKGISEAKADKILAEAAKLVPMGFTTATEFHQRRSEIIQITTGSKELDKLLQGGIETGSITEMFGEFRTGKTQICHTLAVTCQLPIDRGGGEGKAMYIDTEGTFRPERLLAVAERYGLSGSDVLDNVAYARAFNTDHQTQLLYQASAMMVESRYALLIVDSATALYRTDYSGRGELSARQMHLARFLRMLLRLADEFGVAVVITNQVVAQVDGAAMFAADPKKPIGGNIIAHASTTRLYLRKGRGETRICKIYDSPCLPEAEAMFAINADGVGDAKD
row,SMILES,inhibition
1,Cc1cc(Nc2ccc(N3CCOCC3)cc2)c2cccc(C)c2n1,15.5%
2,NC(=O)c1nnsc1-c1ccc(-c2snnc2C(N)=O)cc1,-31.9%
3,CCOC(=O)CN(C(=O)COc1nc(C)cc(C)c1C#N)c1ccc(Cl)cc1,1.01%
4,CSC1=NCCN1C(=O)c1ccc(S(=O)(=O)N2CCOCC2)cc1,-4.11%
5,CC(NC(=O)C(=O)Nc1nccs1)c1ccccc1 (configuration not stated),2.32%
6,CCN(CC)c1ccc(NC(=O)C2CCC(CNc3c(N4CCCC4)c(=O)c3=O)CC2)c(C)c1 (configuration not stated),15.6%
7,O=C(Nc1nc2ccc([N+](=O)[O-])cc2s1)c1ccncc1,6.33%
8,CC1(C)CCSC(/C=C/c2ccccc2)=N1,10.2%
9,CC(O)c1nc2c(c(=O)n(C)c(=O)n2C)n1C (configuration not stated),-23.8%
10,COc1ccc(/C(C)=N/N2CCOCC2)c(O)c1,16.1%
11,NC(=O)c1ccc(NC(=O)COC(=O)c2ccc([N+](=O)[O-])cc2)cc1,-14.5%
12,Cc1cc(NC(=O)OC(C)C)ccc1-c1ccc(NC(=O)OC(C)C)cc1C,-19.8%
13,CCOc1ccc(C2NC(=S)NC3=C2CCc2ccccc23)cc1 (configuration not stated),5.83%
14,O=C1N=C(N2CCc3ccccc3C2)S/C1=C\c1ccc(O)cc1,-11.2%
15,O=[N+]([O-])C(=c1ccc2c(c1)N1C3=C(CCCC3)CC3CCCCC31N=2)[N+](=O)[O-] (configuration not stated),-20.4%
16,COc1ccc(NC(=O)CSc2ncnc3[nH]ncc23)cc1,-5.26%
17,COc1ccc(C(=O)O/N=C(\N)Cc2ccc(Cl)cc2Cl)cc1OC,1.56%
18,CC1CN(c2nc(Nc3ccccc3)nc(N)c2[N+](=O)[O-])CC(C)O1 (configuration not stated),-23.5%
19,CCOC(=O)c1c(N)sc2c1CCCC2=O,10.5%
20,O=C(N/N=C/c1ccco1)c1csc2c1CCCC2,7.09%
21,COc1ccccc1-n1cn[nH]c1=S,26.3%

row,SMILES,inhibition
1,O=c1cc(CCl)nc2scc(-c3ccccc3)n12,-3.51%
2,O=C(Nc1ccccc1)C1CC(=O)n2c(nc3ccccc32)N1 (configuration not stated),1.59%
3,COc1ccc(Cl)cc1S(=O)(=O)N1CCC(O)(c2ccc(Cl)cc2)CC1,10.6%
4,O=C(O)c1ccccc1C(=O)Nc1ccccc1[N+](=O)[O-],10.6%
5,COc1ccc(CN2CC[C@H]3C=CC[C@@H](C(=O)N4CCOCC4)[C@H]3C2=O)cc1OC,-2.64%
6,CCOC(=O)c1cc(C)nc(S(C)(=O)=O)c1C#N,16%
7,COc1ccccc1N1CCN(C(=O)CSc2ncnc3c2cnn3-c2ccc(C)c(C)c2)CC1,-12.6%
8,Cc1ncn2cc(-c3ccc(Cl)cc3Cl)[nH]c(=O)c12,-9.91%
9,CCCc1nc2c(c(=O)c3ccccc3n2C)c(=O)n1-c1cc(C)cc(C)c1,20%
10,CC(OC(=O)c1ccc(NS(=O)(=O)c2ccc3[nH]c(=O)[nH]c3c2)cc1)C(=O)Nc1cccc(Cl)c1Cl (configuration not stated),1.25%
11,COc1ccccc1/C=C/C=N/NC(=O)CN1CCN(Cc2ccccc2)CC1,-30.5%
12,Cc1cccc(N2CCN(Cc3nc(C4CC4)no3)CC2)n1,-8.44%
13,Cc1ccc(C)c2c1cc(C)c1nnc(SCC(=O)Nc3cccc(C(=O)O)c3)n12,3.44%
14,O=C(O)COCC(=O)NCc1csc2ccc(Cl)cc12,15%
15,COc1ccc(CCn2ccc(O)c(Cc3ccc(Cl)cc3Cl)c2=O)cc1OC,43.6% (active)
16,Cc1ccc(NC(=O)/C(=C/c2ccc([N+](=O)[O-])cc2)NC(=O)c2ccccc2)cc1,-17.5%
17,CC1(C)C2CC[C@]3(C)C(CC=C4[C@@H]5C[C@@](C)(CO)CC[C@]5(C(=O)O)CC[C@]43C)[C@@]2(C)CC[C@@H]1O (some centres not stated),6.09%
18,C/C=C/C(=O)Nc1ccc(N2CCN(c3ccc(C(F)(F)F)cn3)CC2)nc1,19.9%
19,Clc1ccc(C[n+]2cc(-c3ccc(Cl)cc3)n3c2CCC3)cc1,16.8%
20,CCn1c(SCC(=O)N/N=C/c2ccccc2OCC(=O)O)nnc1-c1ccc(C(C)(C)C)cc1,8.66%
21,Cn1c(=O)c(=O)n(C)c2cc(S(=O)(=O)NCCN3CCN(c4ccccc4F)CC3)ccc21,0.68%

row,SMILES,inhibition
1,COCCn1c(SCC(=O)c2[nH]c(C)c(C(C)=O)c2C)nc2ccccc2c1=O,-4.09%
2,Cc1nc(-c2ccc(Cl)cc2)sc1C1(C)CC(c2ccc(Br)cc2)=NO1 (configuration not stated),-6.72%
3,COc1cccc(C(=O)Nc2ccc(NC(=O)c3ccco3)cn2)c1,-3.19%
4,CCC(C)(NC(=O)c1ccccn1)C(=O)NC1CCCCC1 (configuration not stated),14.2%
5,N#Cc1ccc(Oc2ccc(C(F)(F)F)cc2NC(=O)c2ccc(F)cc2)cc1,18.6%
6,Cc1ccc(N2C(=O)CN=C2Nc2nc(C)cc(C)n2)cc1,7.92%
7,C/C(CC(=O)NC(C)c1ccccc1)=N\NC(N)=S (configuration not stated),21.4%
8,Cc1nnc(Nc2ccccc2F)s1,21.3%
9,Cc1ccnc(NC(=O)c2ccc(NC(=O)c3ccco3)cc2)c1,-5.85%
10,CC(C)(C)c1cc(C(=O)NN)n(Cc2ccc(Cl)cc2Cl)n1,9.98%
11,Cc1c(CCC(=O)O)c(=O)oc2cc3occ(-c4ccccc4)c3cc12,3.32%
12,CC(NCc1ccccc1OC1CCCC1)c1ccccc1 (configuration not stated),15.6%
13,CCSC1=NCCN1S(=O)(=O)c1ccc(F)cc1,-1.84%
14,Cc1ccc2c(c1)nnc1nnc(SCC(=O)O)n12,3.89%
15,Cc1nc(-c2ccccc2)sc1-c1nnc(C2CC2)o1,13.8%
16,CNC(=S)NNC(=O)c1oc2nc(-c3ccccc3)cc(-c3ccco3)c2c1N,-38.4%
17,NNC(=O)c1ccc(COCC(F)(F)C(F)F)cc1,1.4%
18,COc1ccccc1-n1c(SCC(=O)O)nc2sc3c(c2c1=O)CCC3,4.79%
19,Cc1onc(-c2c(Cl)cccc2Cl)c1C(=O)NNC(=O)c1c(-c2c(Cl)cccc2Cl)noc1C,9.44%
20,O=C1[C@@H]2C(c3cccnc3)=NO[C@@H]2C(=O)N1c1ccc(Cl)cc1Cl,-42%
21,Cc1ccc(-c2cc(C(=O)NN)n[nH]2)o1,8.49%

row,SMILES,inhibition
1,CC(C)c1cc(CN2CCOCC2)cc(C(C)C)c1O,-12.3%
2,S=C(NCCc1ccccc1)Nc1ccccc1,15.1%
3,CN(C)S(=O)(=O)c1ccc(Cl)c(NC(=O)COC(=O)CC(NC(N)=O)c2ccc(Cl)cc2)c1 (configuration not stated),-44.1%
4,Clc1ccc(C[n+]2cc(-c3ccccc3)n3c2CCC3)cc1,18.9%
5,Oc1c(Br)cc(/C=N/NC(=S)NCC2CCCO2)cc1Br (configuration not stated),-9.24%
6,NCC(=O)c1cccc2ccc[n+]([O-])c12,-0.26%
7,Nc1c(Cl)cc(S(N)(=O)=O)cc1S(N)(=O)=O,3.22%
8,O=C(O)c1ccc(/C=N/Nc2nc(N3CCCCC3)nc(N3CCCCC3)n2)cc1,8.17%
9,CC(C)(C)c1cc(NC(=O)NN2CCOCC2)nn1-c1c(Cl)cc(Cl)cc1Cl,-14%
10,NS(=O)(=O)c1ccc(NC(=O)COC(=O)c2cc3ccccc3oc2=O)cc1,3.3%
11,Fc1ccc(Nc2nnns2)cc1,-7.15%
12,CNC(=O)c1csc(Cc2c(Cl)sc3ccc(Cl)cc23)n1,5.52%
13,COc1cccc(CC(=O)Nc2ccc(-c3csc(C)n3)cc2)c1,6%
14,O=S(=O)(Nc1ccc(Cl)cn1)c1cnc(Cl)c(Br)c1,12%
15,Cc1ccc(NC(=O)C/C(N)=N/O)cc1Cl,-4.43%
16,Cc1cc(-c2nc(C)c(-c3nnc(SCC(=O)Nc4ccccc4)n3C)s2)no1,-5%
17,O=C(NC1C2CC3CC(C2)CC1C3)c1ccc(N2CCNCC2)c([N+](=O)[O-])c1 (configuration not stated),-5.43%
18,Cn1c(SCC(=O)N/N=C/c2ccc(O)c(O)c2)nc2ccccc21,-10.2%
19,CC(C)(C)c1ccc(/C=C2\Oc3c(ccc(O)c3CN3CCN(CCO)CC3)C2=O)cc1,-31.8%
